From ChEMBL document CHEMBL4190216, “Asymmetric 1,5-diarylpenta-1,4-dien-3-ones: Antiproliferative activity in prostate epithelial cell models and pharmacokinetic studies” (Eur J Med Chem, 2017)

Columns and labels:
[1] = Drug level in human liver microsomes treated with (1E,4E)-1-(1-Ethyl1H-benzo[d]imidazol-2-yl)-5-(2-methyl-4-(trifluoromethyl)thiazol-5-yl)penta-1,4-dien-3-one at 10 mM after 60 mins by UHPLC analysis; type: ADME, microsome; details: 1 h
Method in brief: (§1)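 Pooled human liver microsomes in potassium phosphate buffer (pH 7.4) with NADPH solutions A and B were preincubated for 5 min at 37 °C. Compound was then added from a 10 mM stock (3 μL into 300 μL total) and incubated 60 min at 37 °C. Reactions were quenched with an equal volume of methanol and centrifuged (10,000 × g, 4 min, 4 °C). Supernatant went to UHPLC–high-resolution MS for metabolite identification.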

[2] = Retention time of the compound; type: physicochemical
[3] = system: PC-3; test: Antiproliferative activity against human PC3 cells assessed as decrease in cell viability after 3 days by WST assay; type: functional, cell-based; details: PC-3, 72 h
Method in brief: (§2)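 Cells were seeded at 3,200 per well. PC-3 and LNCaP were grown in RPMI-1640 and DU-145 in EMEM, each with 10% FBS and 1% penicillin/streptomycin, at 37 °C and 5% CO2. Cells were exposed for 3 days to at least five concentrations, with DMSO as vehicle control. WST-1 reagent was then added for 3 h at 37 °C and absorbance read at 430 nm. IC50 came from linear inhibition, averaged over triplicates.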

[4] = system: DU-145; test: Antiproliferative activity against human DU145 cells assessed as decrease in cell viability after 3 days by WST assay; type: functional, cell-based; details: DU-145, 72 h; method in brief: as §2
[5] = system: LNCaP; test: Antiproliferative activity against human LNCAP cells assessed as decrease in cell viability after 3 days by WST assay; type: functional, cell-based; details: 72 h; method in brief: as §2
[6] = system: PC-3; test: Potency index, ratio of curcumin IC50 to test compound IC50 for human PC3 cells; type: functional
[7] = system: DU-145; test: Potency index, ratio of curcumin IC50 to test compound IC50 for human DU145 cells; type: functional
[8] = system: LNCaP; test: Potency index, ratio of curcumin IC50 to test compound IC50 for human LNCAP cells; type: functional
[9] = system: PWR-1E; test: Antiproliferative activity against human PWR-1E cells expressing androgen receptor and PSA assessed as decrease in cell viability after 3 days by WST assay; type: functional, cell-based; details: 72 h
Method in brief: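 Non-malignant prostate epithelial PWR-1E (adenovirus 12/SV40-immortalized) was seeded at 5,000 per well. Cells were exposed for 3 days at 37 °C in a CO2 incubator to at least five concentrations, with DMSO as vehicle control. WST-1 reagent was then added for 3 h at 37 °C and absorbance read at 430 nm. IC50 came from linear inhibition, as the mean of triplicate determinations.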

[10] = system: PWR-1E; test: Potency index, ratio of curcumin IC50 to test compound IC50 for human PWR-1E cells expressing androgen receptor and PSA; type: functional
[11] = Drug level in human liver microsomes treated with (1E,4E)-1-(1-(sec-Butyl)1H-imidazol-2-yl)-5-(2-methyl-4-(trifluoromethyl)thiazol-5-yl)penta-1,4-dien-3-one at 10 mM after 60 mins by UHPLC analysis; type: ADME, microsome; method in brief: as §1

| Compound | Drug metabolism [1] | Retention_time [2] [min] | IC50 [3] [nM] | IC50 [4] [nM] | IC50 [5] [nM] | Drug metabolism [11] | Ratio IC50 [6] | Ratio IC50 [7] | Ratio IC50 [8] | IC50 [9] [nM] | Ratio IC50 [10] |
| --- | --- | --- | --- | --- | --- | --- | --- | --- | --- | --- | --- |
| CCC(C)n1ccnc1/C=C/C(=O)/C=C/c1ccccn1 (stereo not given) |  |  | 300 | 340 | 240 |  | 85 | 77 | 57 | 170 | 52 |
| CCC(C)n1ccnc1/C=C/C(=O)/C=C/c1cc(C)on1 (stereo not given) |  |  | 310 | 530 | 240 |  | 82 | 50 | 57 | 110 | 81 |
| Cc1nc(C(F)(F)F)c(/C=C/C(=O)/C=C/c2nc3ccccc3n2C(C)C)s1 |  |  | 340 | 570 | 300 |  | 75 | 46 | 45 | 50 | 177 |
| CCCC(C)n1ccnc1/C=C/C(=O)/C=C/c1nc2ccccc2n1C(C)CCC (stereo not given) |  |  | 140 | 280 | 370 |  | 182 | 94 | 37 | 40 | 221 |
| CCCn1c(/C=C/C(=O)/C=C/c2ccccn2)nc2ccccc21 |  |  | 250 | 320 | 170 |  | 102 | 82 | 80 | 20 | 443 |
| CCn1c(/C=C/C(=O)/C=C/c2ccccn2)nc2ccccc21 |  |  | 230 | 460 | 120 |  | 111 | 57 | 113 | 40 | 221 |
| Cn1cc(Br)c(/C=C/C(=O)/C=C/c2ccccn2)n1 |  |  | 310 | 500 | 220 |  | 82 | 53 | 62 | 100 | 89 |
| CCC(C)n1ccnc1/C=C/C(=O)/C=C/c1nn(C)cc1Br (stereo not given) |  |  | 330 | 280 | 310 |  | 76 | 94 | 44 | 140 | 63 |
| COc1cc(/C=C/C(=O)CC(=O)/C=C/c2ccc(O)c(OC)c2)ccc1O [CURCUMIN] |  |  |  |  |  |  |  |  |  | 8850 |  |
| CCC(C)n1ccnc1/C=C/C(=O)/C=C/c1nccs1 (stereo not given) |  |  | 390 | 420 | 170 |  | 64 | 62 | 80 | 140 | 63 |
| CCC(C)n1ccnc1/C=C/C(=O)/C=C/c1conc1C (stereo not given) |  |  | 370 | 750 | 240 |  | 69 | 35 | 57 |  |  |
| CC(C)n1ccnc1/C=C/C(=O)/C=C/c1nc2ccccc2n1C(C)C |  |  | 180 | 130 | 260 |  | 141 | 138 | 52 | 30 | 293 |

Further lines, with some results ahead:

| Drug metabolism [1] | Retention_time [2] [min] | IC50 [3] [nM] | IC50 [4] [nM] | IC50 [5] [nM] | Drug metabolism [11] | Compound | Ratio IC50 [6] | Ratio IC50 [7] | Ratio IC50 [8] | IC50 [9] [nM] | Ratio IC50 [10] |
| --- | --- | --- | --- | --- | --- | --- | --- | --- | --- | --- | --- |
| Metabolite_Detected | 4.54 |  |  |  |  | CCn1c(/C(O)=C/C(=O)/C=C/c2sc(C)nc2C(F)(F)F)nc2ccccc21 |  |  |  |  |  |
| Metabolite_Detected | 4.66 |  |  |  |  | CCn1c(/C=C/C(=O)/C=C(\O)c2sc(C)nc2C(F)(F)F)nc2ccccc21 |  |  |  |  |  |
|  | 3.7 |  |  |  | Metabolite_Detected | CCC(C)n1ccnc1/C(O)=C/C(=O)/C=C/c1sc(C)nc1C(F)(F)F (stereo not given) |  |  |  |  |  |
|  |  | 260 | 290 | 260 |  | CCC(C)n1ccnc1/C=C/C(=O)/C=C/c1cccc(C)n1 (stereo not given) | 98 | 90 | 52 | 130 | 68 |
|  | 3.32 |  |  |  | Metabolite_Detected | CCC(C)n1cc(O)nc1/C=C/C(=O)/C=C/c1sc(C)nc1C(F)(F)F (stereo not given) |  |  |  |  |  |
|  | 3.97 |  |  |  | Metabolite_Detected | CCC(C)n1ccnc1/C=C/C(=O)/C=C(\O)c1sc(C)nc1C(F)(F)F (stereo not given) |  |  |  |  |  |
